Test [1] deals with T1, Peroxisome proliferator-activated receptor alpha (Homo sapiens, UniProt Q07869).
T1 sequence (Q07869 whole entry): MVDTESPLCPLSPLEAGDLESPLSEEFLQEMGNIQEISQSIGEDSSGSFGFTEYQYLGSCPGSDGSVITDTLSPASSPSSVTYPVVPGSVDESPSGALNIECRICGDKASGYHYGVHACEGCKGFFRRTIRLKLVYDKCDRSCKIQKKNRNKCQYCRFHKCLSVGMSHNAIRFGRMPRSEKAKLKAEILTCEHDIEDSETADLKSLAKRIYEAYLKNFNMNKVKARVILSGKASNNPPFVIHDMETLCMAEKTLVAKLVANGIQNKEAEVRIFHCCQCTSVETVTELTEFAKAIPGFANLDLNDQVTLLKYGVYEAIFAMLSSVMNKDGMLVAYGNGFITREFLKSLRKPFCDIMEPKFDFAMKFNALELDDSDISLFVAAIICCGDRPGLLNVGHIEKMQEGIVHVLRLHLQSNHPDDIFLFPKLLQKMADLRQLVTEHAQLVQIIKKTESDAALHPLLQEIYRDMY
Put plainly: Agonist activity at human PPAR alpha by FRET assay. Format: functional. In outline:
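Human PPARα ligand binding domain (GST-tagged) association with biotin-labeled co-activator CBP; Eu-labeled anti-GST antibody and streptavidin-APC; incubated 2 h at rt in buffer with or without compound; fluorescence read at 615 or 655 nm emission, 340 nm excitation.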

Test [2] addresses T2, Peroxisome proliferator-activated receptor delta (Homo sapiens, UniProt Q03181).
T2 sequence (Q03181 whole entry): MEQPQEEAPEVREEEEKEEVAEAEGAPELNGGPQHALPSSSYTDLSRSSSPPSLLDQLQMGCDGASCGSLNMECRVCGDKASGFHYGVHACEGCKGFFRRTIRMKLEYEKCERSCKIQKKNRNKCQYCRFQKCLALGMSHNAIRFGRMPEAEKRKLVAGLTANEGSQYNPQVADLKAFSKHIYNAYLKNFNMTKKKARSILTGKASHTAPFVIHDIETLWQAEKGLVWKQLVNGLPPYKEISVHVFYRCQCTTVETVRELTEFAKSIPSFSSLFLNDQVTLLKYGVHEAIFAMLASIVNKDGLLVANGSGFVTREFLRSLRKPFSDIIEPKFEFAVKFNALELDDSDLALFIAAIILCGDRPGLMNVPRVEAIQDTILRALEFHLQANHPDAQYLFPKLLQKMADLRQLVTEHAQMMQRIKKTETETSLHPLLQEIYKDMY
Briefly: Agonist activity at human PPAR delta by FRET assay. The class given is functional.

The target of test [3] is T3, Peroxisome proliferator-activated receptor gamma (Mus musculus, UniProt P37238).
T3 sequence (P37238 whole entry): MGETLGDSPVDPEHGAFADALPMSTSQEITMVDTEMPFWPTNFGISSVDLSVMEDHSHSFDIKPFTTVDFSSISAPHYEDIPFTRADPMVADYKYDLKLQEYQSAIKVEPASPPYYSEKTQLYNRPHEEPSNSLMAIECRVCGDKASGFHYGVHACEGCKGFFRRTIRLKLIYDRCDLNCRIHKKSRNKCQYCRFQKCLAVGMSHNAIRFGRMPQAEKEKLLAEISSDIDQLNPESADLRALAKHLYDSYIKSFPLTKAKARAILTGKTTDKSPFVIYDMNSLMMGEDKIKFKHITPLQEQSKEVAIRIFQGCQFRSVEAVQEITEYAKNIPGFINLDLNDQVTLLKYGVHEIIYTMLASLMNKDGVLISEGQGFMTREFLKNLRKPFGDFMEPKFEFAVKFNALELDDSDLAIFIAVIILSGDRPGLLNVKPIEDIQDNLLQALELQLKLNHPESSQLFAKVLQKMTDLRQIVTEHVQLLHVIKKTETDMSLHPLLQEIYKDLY
Briefly: Agonist activity at PPAR gamma in mouse 3T3L1 cells assessed as increase in insulin receptor by IRBA. Format: functional, cell-based, 3T3-L1.

The structures appear in SMILES notation.

As for `COc1cc(-c2nc3c(s2)CCCO3)ccc1OCCCOc1ccc2c(c1)CC[C@H]2CC(=O)O`, the EC50 came to 0.328 µM in test [1], 0.0013 µM in test [2] and 0.181 µM in test [3].

For `Cc1cccc(OCCCOc2ccc3c(c2)CC[C@H]3CC(=O)O)c1`, the EC50 in test [1] was > 10 µM; in test [2] it was 0.056 µM; in test [3], 8 µM.

As for `CCCc1cc(-c2nc(C(F)(F)F)cs2)ccc1OCCCOc1ccc2c(c1)CC[C@H]2CC(=O)O`, the EC50 in test [1] came to 0.197 µM; in test [2], 0.0033 µM; in test [3], 0.055 µM.

For the compound `O=C(O)C[C@@H]1CCc2cc(OCCCOc3ccc(-c4cncnc4)cc3)ccc21`, the results for the EC50 in test [1], in test [2] and in test [3] were 7.28 µM, 0.011 µM and 0.97 µM, respectively.

Take `CCCc1cc(-c2nc(CC)cs2)ccc1OCCCOc1ccc2c(c1)CC[C@H]2CC(=O)O`: the 50% effective concentration (EC50) was determined as 0.147 µM in test [1], 0.011 µM in test [2] and 0.045 µM in test [3].

For `Cc1c(OCCCOc2ccc3c(c2)CC[C@H]3CC(=O)O)ccc2[nH]ccc12`, the figures for the EC50 in test [1], in test [2] and in test [3] were > 10 µM, 0.286 µM and 6.85 µM, respectively.

For the compound `CC(=O)c1sc(-c2ccc(OCCCOc3ccc4c(c3)CC[C@H]4CC(=O)O)cc2)nc1C`, the EC50 was determined as 2.53 µM in test [1], 0.0069 µM in test [2] and 0.48 µM in test [3].

In the case of `COc1cc(-c2nc3c(s2)CCC3)ccc1OCCCOc1ccc2c(c1)CC[C@H]2CC(=O)O`, the EC50 in test [1] is 0.053 µM; in test [2] it was 0.0041 µM; in test [3], 0.116 µM.

Take `COc1cc(-c2nccs2)ccc1OCCCOc1ccc2c(c1)CC[C@H]2CC(=O)O`: the results for the EC50 in test [1] and in test [3] were 0.255 µM and 0.374 µM, respectively.

In the case of `COc1cc(-c2nc(C)c(C(=O)N(C)C)s2)ccc1OCCCOc1ccc2c(c1)CC[C@H]2CC(=O)O`, the results for the half-maximal effective concentration (EC50) in test [1] and in test [2] were 0.803 µM and 0.0021 µM, respectively.

As for `CCCc1cc(-c2nc(OCC)c(C)s2)ccc1OCCCOc1ccc2c(c1)CC[C@H]2CC(=O)O`, the EC50 in test [1] was determined as 0.061 µM; in test [2], 0.0032 µM; in test [3], 0.034 µM.

For `Cc1noc2cc(OCCCOc3ccc4c(c3)CC[C@H]4CC(=O)O)ccc12`, the EC50 in test [1] was > 10 µM; in test [2], 0.016 µM; in test [3], 3.66 µM.

`O=C(O)C[C@@H]1CCc2cc(OCCCOc3ccc(-c4ccc5cc[nH]c5c4)cc3)ccc21`: the EC50 stood at 6.6 µM in test [1], 0.0015 µM in test [2] and 0.74 µM in test [3].

With `COc1cc(C#N)ccc1OCCCOc1ccc2c(c1)CC[C@H]2CC(=O)O`, the EC50 in test [1] is 7.5 µM; in test [2], 0.014 µM; in test [3] it was 0.7 µM.

As for `O=C(O)C[C@@H]1CCc2cc(OCCCOc3ccc(-c4ccoc4)cc3)ccc21`, the EC50 in test [1] amounted to 3.27 µM; in test [2], 0.0038 µM; in test [3] it was 4.1 µM.

As to `CCc1csc(-c2ccc(OCCCOc3ccc4c(c3)CC[C@H]4CC(=O)O)cc2)n1`, the results for the EC50 in test [1], in test [2] and in test [3] were 1.28 µM, 0.0044 µM and 0.874 µM, respectively.

For the compound `O=C(O)C[C@@H]1CCc2cc(OCCCOc3ccc4cc[nH]c4c3)ccc21`, the EC50 was > 10 µM in test [1], 0.019 µM in test [2] and > 10 µM in test [3].

As for `COc1cccc(OCCCOc2ccc3c(c2)CC[C@H]3CC(=O)O)c1`, the EC50 in test [1] is > 10 µM; in test [2], 0.117 µM.

Regarding `COc1cc(-c2nc(C)c(C)s2)ccc1OCCCOc1ccc2c(c1)CC[C@H]2CC(=O)O`, the EC50 in test [1] amounted to 0.083 µM; in test [2], 0.004 µM; in test [3], 0.033 µM.

As for `Cc1coc2cc(OCCCOc3ccc4c(c3)CC[C@H]4CC(=O)O)ccc12`, the EC50 in test [1] is > 10 µM; in test [2] it was 0.008 µM; in test [3], 1.95 µM.

With `O=C(O)C[C@@H]1CCc2cc(OCCCOc3ccc(-n4cnnc4)cc3Cl)ccc21`, the EC50 was determined as 6.85 µM in test [1], 2.23 µM in test [2] and 8.7 µM in test [3].

Turning to `CCCc1cc(-c2nc(C)c(C(=O)N(C)C)s2)ccc1OCCCOc1ccc2c(c1)CC[C@H]2CC(=O)O`, the EC50 in test [1] came out at 0.14 µM; in test [2], 0.0044 µM; in test [3], 0.017 µM.

For the compound `COc1ncc(-c2ccc(OCCCOc3ccc4c(c3)CC[C@H]4CC(=O)O)cc2)c(OC)n1`, the EC50 was > 10 µM in test [1], 0.0056 µM in test [2] and 0.3 µM in test [3].

As to `O=C(O)C[C@@H]1CCc2cc(OCCCOc3ccc(-c4nc5c(s4)CCC5)cc3)ccc21`, the EC50 came to 0.112 µM in test [1], 0.0013 µM in test [2] and 1.2 µM in test [3].

Turning to `CCCc1c(OCCCOc2ccc3c(c2)CC[C@H]3CC(=O)O)ccc2c1ccn2C`, the results for the EC50 in test [1], in test [2] and in test [3] were > 10 µM, 0.029 µM and > 10 µM, respectively.

In the case of `CCc1ccc(OCCCOc2ccc3c(c2)CC[C@H]3CC(=O)O)c(OC)c1`, the EC50 in test [1] is 0.7 µM; in test [2], 0.0027 µM; in test [3], 1.65 µM.

For the compound `Cc1nc(-c2ccc(OCCCOc3ccc4c(c3)CC[C@H]4CC(=O)O)cc2)sc1C(=O)O`, the EC50 in test [1] came out at 10 µM; in test [2] it was 0.218 µM; in test [3], 0.312 µM.

On to `COc1cc(-c2nc(C)c(C(=O)O)s2)ccc1OCCCOc1ccc2c(c1)CC[C@H]2CC(=O)O`, for which the EC50 in test [1] amounted to 10 µM; in test [2] it was 0.028 µM; in test [3], 1 µM.

Take `CCCc1c(OCCCOc2ccc3c(c2)CC[C@H]3CC(=O)O)ccc2[nH]ccc12`: the EC50 was > 10 µM in test [1], 0.0062 µM in test [2] and 0.46 µM in test [3].

As for `CCCc1cc(-c2nccs2)ccc1OCCCOc1ccc2c(c1)CC[C@H]2CC(=O)O`, the results for the EC50 in test [1], in test [2] and in test [3] were 0.111 µM, 0.0016 µM and 0.048 µM, respectively.

Consider `O=C(O)C[C@@H]1CCc2cc(OCCCOc3ccc(OC(F)(F)F)cc3)ccc21`, for which the EC50 in test [1] turned out to be 6.8 µM; in test [2], 0.013 µM; in test [3], 1.02 µM.

As to `CCCc1cc(C(F)(F)F)ccc1OCCCOc1ccc2c(c1)CC[C@H]2CC(=O)O`, the figures for the EC50 in test [1] and in test [2] were 1.14 µM and 0.0016 µM, respectively.

As to `Cc1nc(-c2ccc(OCCCOc3ccc4c(c3)CC[C@H]4CC(=O)O)cc2)sc1C`, the EC50 in test [1] was determined as 1.25 µM; in test [2], 0.0029 µM; in test [3], 0.28 µM.

Turning to `O=C(O)C[C@@H]1CCc2cc(OCCCOc3ccccc3)ccc21`, the EC50 in test [1] was > 10 µM; in test [2], 0.044 µM; in test [3], > 10 µM.

As for `COc1cc(C)ccc1OCCCOc1ccc2c(c1)CC[C@H]2CC(=O)O`, the EC50 in test [1] was > 10 µM; in test [2], 0.0075 µM; in test [3], 1.67 µM.

Take `CCOc1csc(-c2ccc(OCCCOc3ccc4c(c3)CC[C@H]4CC(=O)O)c(OC)c2)n1`: the EC50 in test [1] was 1.35 µM; in test [2], 0.0034 µM; in test [3], 0.92 µM.

With `COc1cc(-c2nc3ccccc3s2)ccc1OCCCOc1ccc2c(c1)CC[C@H]2CC(=O)O`, the figures for the EC50 in test [1] and in test [2] were 0.526 µM and 0.0052 µM, respectively.

Regarding `COc1cc(-c2nc(OC(C)C)cs2)ccc1OCCCOc1ccc2c(c1)CC[C@H]2CC(=O)O`, the figures for the EC50 in test [1], in test [2] and in test [3] were 0.18 µM, 0.003 µM and 0.044 µM, respectively.

`O=C(O)C[C@@H]1CCc2cc(OCCCOc3ccc(-c4ccccc4)cc3)ccc21`: the EC50 in test [1] was > 10 µM; in test [2] it was 0.043 µM.

Regarding `CC(=O)Nc1cc(-n2ccnn2)ccc1OCCCOc1ccc2c(c1)CC[C@H]2CC(=O)O`, the EC50 stood at 9.2 µM in test [1] and 5.6 µM in test [3].

As for `O=C(O)C[C@@H]1CCc2cc(OCCCOc3ccc(-n4cncn4)cc3)ccc21`, the EC50 in test [1] is > 10 µM.

As for `CCCc1cc(Oc2ccccc2)ccc1OCCCOc1ccc2c(c1)CC[C@H]2CC(=O)O`, the EC50 in test [1] is > 10 µM; in test [2], 0.0019 µM.

Values taken from ChEMBL document CHEMBL1142242, “Indanylacetic acid derivatives carrying 4-thiazolyl-phenoxy tail groups, a new class of potent PPAR alpha/gamma/delta pan agonists: synthesis, structure-activity relationship, and in vivo efficacy” (J Med Chem, 2007).
